Source: PubChem BioAssay
Sampled rows, rich in hits. Any-hit rate of the full collection: about 6.1%.
WT yeast gro inh = growth inhibition of WT yeast, mitochondrial fusion screen | AID 1362 | inhibition, % at 10 µM | 190,000 compounds, 2.1% hits | mitochondrial fusion phenotypic screen, WT strain; in the data active = inhibition above about 58%; tested in S. cerevisiae
DAT uptake mod = modulates human dopamine transporter uptake under cocaine. Q01959. LLC-PK1 hDAT cells, [14C]-dopamine uptake with cocaine IC80; actives deviate in either direction. B-score at 10 µM. 110,000 compounds, 1.3% hits. AID 449768;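 active = Z score or B-score, a plate-position-corrected score, falls beyond the plate's 99.7% confidence bounds, in either direction; inactive = both scores lie inside the 99.7% bounds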;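 also: scored against the spread of the other compound wells on the same plate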
Target sequence (Q01959 whole entry, looked up): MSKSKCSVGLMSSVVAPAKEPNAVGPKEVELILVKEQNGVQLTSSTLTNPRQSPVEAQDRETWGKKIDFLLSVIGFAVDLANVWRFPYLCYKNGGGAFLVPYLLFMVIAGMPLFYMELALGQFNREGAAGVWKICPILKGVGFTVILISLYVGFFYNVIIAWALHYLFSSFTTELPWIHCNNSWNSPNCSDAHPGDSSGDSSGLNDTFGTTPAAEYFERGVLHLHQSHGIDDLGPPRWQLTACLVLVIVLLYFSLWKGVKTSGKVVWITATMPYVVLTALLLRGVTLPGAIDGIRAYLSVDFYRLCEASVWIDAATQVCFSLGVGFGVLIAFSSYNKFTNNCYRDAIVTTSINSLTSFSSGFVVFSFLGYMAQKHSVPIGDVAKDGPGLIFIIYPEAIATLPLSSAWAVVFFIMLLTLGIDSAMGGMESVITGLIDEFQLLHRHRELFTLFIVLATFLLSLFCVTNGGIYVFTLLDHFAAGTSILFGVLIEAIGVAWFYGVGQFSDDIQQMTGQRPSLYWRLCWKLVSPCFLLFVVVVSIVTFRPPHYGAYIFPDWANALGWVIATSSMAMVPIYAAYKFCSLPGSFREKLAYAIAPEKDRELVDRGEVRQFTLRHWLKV
RAM network inh = yeast RAM network inhibition; S. cerevisiae dse1pr::URA3 reporter, 5-FOA growth OD615, 2 d; analog-sensitive cbk1-as2 kinase mutant strain; inhibition, % at 50 µM; 190,000 compounds, 1.8% hits; AID 868;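 active = inhibition above a set limit, 3 SD over mean compound inhibition, cut at about 8.4% in these data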;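 also: 0% = DMSO-only wells with no growth and 100% = 10 µM 1-NA-PP1 full growth; inhibition rescues growth on 5-FOA so higher OD means more RAM inhibition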
Yeast growth inh = reduces growth of yeast BB579 in restrictive medium | S. cerevisiae BB579 growth, OD615, 48 h | inhibition, % at 10 µM | 140,000 compounds, 0.51% hits;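 active = inhibition above a set limit, 3 SD over the mean compound inhibition, cut at about 44% in these data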
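test system = yeast BB579 (DeaD) | buffer or medium = restrictive CSMM-D medium | doses = single compound dose of 10 µM, 0.25% DMSO final | times = 4 h preincubation and 48 h exposure at 30 °C | technique = culture absorbance at 615 nm | benchmarks = amphotericin B 10 µg/mL, positive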
Yeast lifespan up = yeast lifespan extension. inhibition of the nicotinamide effect, % at 10 µM. 130,000 compounds, 0.68% hits. AID 775. S. cerevisiae growth with nicotinamide, OD615; deaD strain in restrictive glucose medium;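 active = inhibition above a set limit, placed 3 SD over the median of all compounds, cut at about 26% in these data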;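 also: 0% = nicotinamide-treated wells and 100% = cells grown without nicotinamide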
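Assay system: engineered S. cerevisiae DeaD replicative-lifespan strain, galactose-grown log-phase cells; medium: restrictive CSMM-D dextrose medium; also added: nicotinamide, 1.5 mM, co-present with compound; schedule: 48 h compound exposure at 30 °C, humidified; detection: absorbance at 615 nm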
Measles CPE = protection of cells from measles virus. Measles virus-infected cells, CPE protection, absorbance. protection (pct of control), % at 4 µM. 140,000 compounds, 1.5% hits; in the data active = protection mostly above about 24%, no sharp cut-off; inactive = mostly below about 26%
* = called active by the depositor.

What do the screens show for `COc1ccc([N+](=O)[O-])cc1/C=N/NC(=O)Cc1ccccc1`?
WT yeast gro inh: -4; RAM network inh: 1

Results for CCCOC(=O)c1ccc(Oc2c(-c3ccc(OC)cc3O)n[nH]c2C)cc1 ?
WT yeast gro inh: -3; DAT uptake mod: -0.25; RAM network inh: 10*; Yeast growth inh: -41; Yeast lifespan up: -24; Measles CPE: -1

How did COc1ccc(C(O)(C(=O)NNc2ccc(C)cc2)c2cccs2)cc1 (stereo not given) do in these assays?
WT yeast gro inh: 0; DAT uptake mod: -7.9*; RAM network inh: 0; Yeast growth inh: -37; Yeast lifespan up: -12; Measles CPE: 6

Results for COc1ccc(/C=N\NS(=O)(=O)c2ccc(Cl)cc2)cc1COc1ccccc1[N+](=O)[O-] ?
WT yeast gro inh: -2; RAM network inh: 1; Yeast growth inh: -24; Measles CPE: 21

What do the screens show for `Cc1cccc(N(C(=O)Nc2ccc(Cl)cc2)C2=NCC(C)S2)n1` (stereo not given)?
WT yeast gro inh: 6; RAM network inh: 1

What do the screens show for `O=C1OC2(CCCCC2)OC(=O)C1=CNc1nc2ccccc2s1`?
WT yeast gro inh: 11; DAT uptake mod: -0.19; RAM network inh: 1; Yeast growth inh: -42; Yeast lifespan up: 69*; Measles CPE: 5

Results for CCCn1c(SCC(=O)N2CCCC2)nc2c1c(=O)n(C)c(=O)n2C ?
WT yeast gro inh: -20; DAT uptake mod: 0.047; RAM network inh: 0; Yeast growth inh: -24; Yeast lifespan up: -12; Measles CPE: 3

How did Fc1ccc(C(c2nnnn2Cc2cccs2)N2CCN(c3ccccc3)CC2)cc1 (stereo not given) do in these assays?
WT yeast gro inh: 7; DAT uptake mod: 2.2*; RAM network inh: 0; Yeast growth inh: -25; Measles CPE: 14

How did CCOCCCNC(=O)C(c1ccc(OC)cc1)N(Cc1cccs1)C(=O)c1ccccc1O (stereo not given) do in these assays?
WT yeast gro inh: -1; RAM network inh: 1

What do the screens show for `COc1ccc(CS(=O)(=O)CC2(O)CCN(C(=O)c3cccc(C(F)(F)F)c3)CC2)cc1`?
WT yeast gro inh: 7; RAM network inh: 2

What do the screens show for `COc1ccc(-c2cnc(N)nc2-c2ccc(OC)cc2O)cc1`?
WT yeast gro inh: -9; DAT uptake mod: 0.74; RAM network inh: 1; Yeast growth inh: -44; Yeast lifespan up: -8; Measles CPE: 19

How did O=C(Nc1ccccc1N1CCN(C(=O)c2ccccc2)CC1)c1cc2ccccc2o1 do in these assays?
WT yeast gro inh: 28; DAT uptake mod: 0.0062; RAM network inh: 8.5*; Yeast growth inh: -32; Yeast lifespan up: 4; Measles CPE: 11

How did Cn1c(=O)c2cc(S(=O)(=O)NC(C(=O)N3CCCCCC3)c3ccccc3)ccc2n(C)c1=O (stereo not given) do in these assays?
WT yeast gro inh: 8; DAT uptake mod: 0.081; RAM network inh: 0; Yeast growth inh: 14; Yeast lifespan up: -2; Measles CPE: 8

Results for NS(=O)(=O)c1ccc(NC(=S)Nc2ccn(Cc3cccc4ccccc34)n2)cc1 ?
WT yeast gro inh: 16; RAM network inh: 9.3*

How did Cc1ccc(NC(=S)Nc2ccc(OC(F)F)c(Cl)c2)cc1Cl do in these assays?
WT yeast gro inh: 73*; RAM network inh: 3; Yeast growth inh: -36; Yeast lifespan up: -4; Measles CPE: 7

How did Cc1cc(=O)oc(C)c1C(=O)NCCCN1CCN(c2ccc(F)cc2)CC1 do in these assays?
WT yeast gro inh: 20; DAT uptake mod: 0.16; RAM network inh: 1; Yeast growth inh: -35; Yeast lifespan up: -5; Measles CPE: 43*

Results for COc1ccc(C(C)=O)cc1CSc1nc2ccccc2c(=O)n1-c1ccccc1C ?
WT yeast gro inh: 61*; RAM network inh: 4; Yeast growth inh: -29; Yeast lifespan up: 10; Measles CPE: 11

Results for CCOC(=O)C1(C)Oc2cccnc2NC1=O (stereo not given) ?
WT yeast gro inh: 14; RAM network inh: 1

How did Cc1nc(NC(=O)c2ccc(Cl)cc2)nc2cc3c(cc12)OCO3 do in these assays?
WT yeast gro inh: -5; RAM network inh: 3; Yeast growth inh: -5; Yeast lifespan up: -5; Measles CPE: 21

Results for CCOC(=O)NC(=O)C(/C=N/c1sccc1C(=O)OC)=C(\C)O ?
WT yeast gro inh: 3; RAM network inh: 1

How did COc1ccc(C[C@H]2CN3C(=NC[C@@H]3Cc3ccc(O)cc3)N2CCNC(=O)c2ccc(C)c(Br)c2)cc1 do in these assays?
WT yeast gro inh: -4; DAT uptake mod: -2.5*; RAM network inh: 0

What do the screens show for `CC(=O)N1CCN(c2c(F)c(F)c(C(F)(F)F)c(F)c2F)CC1`?
WT yeast gro inh: 0; RAM network inh: 0

How did CCn1c(COc2ccccc2)nnc1SCC(=O)CC(=O)Nc1ccccc1OC do in these assays?
WT yeast gro inh: -59; DAT uptake mod: -0.26; RAM network inh: 4; Yeast growth inh: -6; Yeast lifespan up: -7; Measles CPE: 4

What do the screens show for `C=CCn1c(O)c(C2=c3ccccc3=NC2=O)sc1=Nc1ccc(O)cc1`?
WT yeast gro inh: 94*; DAT uptake mod: 0.2

Results for Nc1[nH]c(=O)ncc1F ?
WT yeast gro inh: -6; DAT uptake mod: -0.14; RAM network inh: 0; Yeast growth inh: 74*; Yeast lifespan up: 2; Measles CPE: 22

What do the screens show for `Cc1ccc(S(=O)(=O)c2cc3ccccc3oc2=Nc2ccc3c(c2)OCO3)cc1`?
WT yeast gro inh: -5; DAT uptake mod: -0.058; RAM network inh: 0; Yeast growth inh: -35; Yeast lifespan up: -15; Measles CPE: 25*

What do the screens show for `C=C(C(=O)c1ccccc1)C(CC(=O)c1ccccc1)c1ccccc1` (stereo not given)?
WT yeast gro inh: 10; RAM network inh: 7; Yeast growth inh: -15; Yeast lifespan up: 39*; Measles CPE: 6

Results for CNC(=O)c1ccsc1NC(=O)c1ccc2c(c1)CCCC2 ?
WT yeast gro inh: 72*; RAM network inh: 2; Yeast growth inh: -21; Yeast lifespan up: -7; Measles CPE: 9

Results for CCn1ccnc1C(O)c1cccc(OC)c1OC (stereo not given) ?
WT yeast gro inh: -4; DAT uptake mod: 0.0084; RAM network inh: 4; Yeast growth inh: -13; Yeast lifespan up: -9; Measles CPE: 3

How did CCOC(=O)c1cc(=O)n2nc(-c3ccc(C)cc3)nc2s1 do in these assays?
WT yeast gro inh: -21; DAT uptake mod: -8.4*; RAM network inh: -1; Yeast growth inh: -14; Yeast lifespan up: -8; Measles CPE: 8

Results for C[C@@H](C[C@@H](O)[C@H](O)C(C)(C)O)[C@@H]1CC[C@]2(C)C3=CC[C@H]4C(C)(C)C(=O)CC[C@]4(C)[C@H]3CC[C@@]12C ?
WT yeast gro inh: 60*; DAT uptake mod: 1.5; RAM network inh: 4; Yeast growth inh: -27; Yeast lifespan up: 9; Measles CPE: 4

Results for CCOc1ccccc1C(=O)N[C@H](C(=O)NCc1ccccc1)C(C)C ?
WT yeast gro inh: -7; RAM network inh: 0
